In series [1] the test system is MCF7. The experiment in a line: Antiproliferative activity against human MCF7 cells. In kind it is functional, cell-based. A digest of the protocol: (§1)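 Breast cancer lines used were SKBr3 (estrogen receptor negative, Her2 overexpressing) and MCF-7 (estrogen receptor positive). Values are mean ± standard deviation from at least two separate experiments, each performed in triplicate.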

Series [2] can be described thus: Antiproliferative activity against human SKBR3 cells. In kind it is functional, cell-based. The note with it: SK-BR-3. The gist of the method: as §1
Series [3] has as its target T1, Heat shock protein HSP90 (Homo sapiens) (UniProt P07900+P08238). Briefly: Inhibition of HSP90 in human MCF7 cells assessed as induction of Raf1 protein degradation at 0.5 times antiproliferative IC50 level incubated for 24 hrs by Western blotting method. Format: cell-based.
Series [4] deals with T1, Heat shock protein HSP90 (Homo sapiens). Briefly: Inhibition of HSP90 in human MCF7 cells assessed as induction of Raf1 protein degradation at 5 times antiproliferative IC50 level incubated for 24 hrs by Western blotting method. In kind it is cell-based. For orientation: In western blotting, separated proteins are transferred to a membrane and probed.
Series [5] shares this target. The experiment in a line: Inhibition of HSP90 in human MCF7 cells assessed as induction of Her2 protein degradation at 0.5 times antiproliferative IC50 level incubated for 24 hrs by Western blotting method. In kind it is cell-based.
Series [6] shares this target. Briefly: Inhibition of HSP90 in human MCF7 cells assessed as induction of Akt protein degradation at 5 times antiproliferative IC50 level incubated for 24 hrs by Western blotting method. In kind it is cell-based.
Series [7] has the same target. Briefly: Inhibition of HSP90 in human MCF7 cells assessed as induction of Her2 protein degradation at 5 times antiproliferative IC50 level incubated for 24 hrs by Western blotting method. Format: cell-based.
For series [8] the target is unchanged. Briefly: Inhibition of HSP90 in human MCF7 cells assessed as induction of Akt protein degradation at 0.5 times antiproliferative IC50 level incubated for 24 hrs by Western blotting method. Format: cell-based.
The target is the same in series [9]. Briefly: Inhibition of HSP90 in human MCF7 cells assessed as induction of Akt protein degradation at 0.2 to 10 uM incubated for 24 hrs by Western blotting method. Format: cell-based.
Series [10] shares this target. Briefly: Inhibition of HSP90 in human MCF7 cells assessed as induction of Raf1 protein degradation at 0.2 to 10 uM incubated for 24 hrs by Western blotting method. In kind it is cell-based.
Series [11] concerns MCF7. The experiment in a line: Effect on actin protein expression in human MCF7 cells at 0.2 to 10 uM incubated for 24 hrs by Western blotting method. In kind it is cell-based. The note with it: mcf7, 24 h.
Series [12] concerns MCF7. Briefly: Effect on HSP90 protein expression in human MCF7 cells at 0.2 to 10 uM incubated for 24 hrs by Western blotting method. Format: cell-based. The note with it: mcf7, 24 h.
Series [13] has as its target T1, Heat shock protein HSP90 (Homo sapiens). The experiment in a line: Inhibition of HSP90 in human MCF7 cells assessed as induction of Her2 protein degradation at 0.2 to 10 uM incubated for 24 hrs by Western blotting method. Format: cell-based.

Calls of active or inactive are those of the source. No cut-off for these calls is given here.

In general, IC50 refers to the concentration at which inhibition is half-maximal. Read a low IC50 as greater potency in that assay. As to `COc1cccc(-c2cc(C(=O)Nc3cc4ccc5c(c4oc3=O)NC(=O)C(CCNC3CC4CCC3C4)O5)ccc2OC)c1` (stereo unspecified), the concentration for half-maximal inhibition (IC50) came out at 1.22 µM in [1] and 0.68 µM in series [2].

Turning to `COc1cccc(-c2cc(C(=O)Nc3cc4ccc5c(c4oc3=O)NC(=O)C(CCCN3CCN(C)CC3)O5)ccc2OC)c1` (stereo unspecified), the IC50 in series [1] was found to be 2.43 µM; in [2], 1.76 µM.

As for `COc1cccc(-c2cc(C(=O)Nc3cc4ccc5c(c4oc3=O)NC(=O)C(CN3CCN(C(=O)OC(C)(C)C)CC3)O5)ccc2OC)c1` (stereo unspecified), the IC50 in [1] and in series [2] was above 50 µM in each case.

For the compound `COc1cccc(-c2cc(C(=O)Nc3cc4cc(OC)c(OC(C)=O)c(C)c4oc3=O)ccc2OC)c1`, inhibition in series [2] was half-maximal at 6 µM (IC50).

In the case of `COc1cccc(-c2cc(C(=O)Nc3cc4ccc5c(c4oc3=O)NC(=O)C(CCCN3CCNCC3)O5)ccc2OC)c1` (stereo unspecified), the IC50 in series [1] was determined as 12.8 µM; in series [2], 9.08 µM.

In the case of `COc1cccc(-c2cc(C(=O)Nc3cc4ccc5c(c4oc3=O)NC(=O)C(CCCCN3CCCC3)O5)ccc2OC)c1` (stereo unspecified), the values for the IC50 in series [1] and in [2] were 1.53 µM and 2.5 µM, respectively.

Take `COc1cccc(-c2cc(C(=O)Nc3cc4ccc5c(c4oc3=O)NC(=O)C(CCN3CCNCC3)O5)ccc2OC)c1` (stereo unspecified): the IC50 in series [1] was determined as 7.63 µM; in series [2] it was 5.44 µM.

Turning to `COc1cccc(-c2cc(C(=O)Nc3cc4ccc5c(c4oc3=O)NC(=O)C(C(N)=O)O5)ccc2OC)c1` (stereo unspecified), the IC50 was 33.4 µM in series [1] and above 50 µM in series [2].

Take `COc1cccc(-c2cc(C(=O)Nc3cc4ccc5c(c4oc3=O)NC(=O)C(CCN3CCN(C)CC3)O5)ccc2OC)c1` (stereo unspecified): the 50% inhibitory concentration (IC50) in series [1] amounted to 5.68 µM; in [2], 4.1 µM.

In the case of `COc1cccc(-c2cc(C(=O)Nc3cc4ccc5c(c4oc3=O)NC(=O)C(CCN3CCOCC3)O5)ccc2OC)c1` (stereo unspecified), the results for the concentration for half-maximal inhibition (IC50) in series [1] and in [2] were 7.44 µM and 6.66 µM, respectively.

As to `COc1cccc(-c2cc(C(=O)Nc3cc4ccc5c(c4oc3=O)NC(=O)C(CCCNC3CC4CCC3C4)O5)ccc2OC)c1` (stereo unspecified), the IC50 in series [1] turned out to be 1.34 µM; in [2], 1.26 µM.

On to `COc1cccc(-c2cc(C(=O)Nc3cc4ccc5c(c4oc3=O)NC(=O)C(CCCNC3CCCCC3)O5)ccc2OC)c1` (stereo unspecified), for which the inhibition entry in [3], in series [4], in series [5], in series [6], in series [7] and in series [8] was “Active” each time. The results for the IC50 in series [1] and in series [2] were 0.35 µM and 0.2 µM, respectively.

For `COc1cccc(-c2cc(C(=O)Nc3cc4ccc5c(c4oc3=O)NC(=O)C(CCCN3CCCCC3)O5)ccc2OC)c1` (stereo unspecified), the inhibition entry in [3], in [4], in series [5], in series [6], in series [7] and in [8] was “Active” throughout. Moreover, the IC50 in series [1] came out at 0.85 µM; in series [2], 0.78 µM. For the same compound, the inhibition result in [9], in [10] and in [13] was “Dose-dependent effect” in each case. The Activity entry in series [11] and in series [12] was “Non-toxic” each time.

Regarding `COc1cccc(-c2cc(C(=O)Nc3cc4ccc5c(c4oc3=O)NC(=O)C(CCN(C)C)O5)ccc2OC)c1` (stereo unspecified), the IC50 in series [1] came to 11.4 µM; in series [2], 8.06 µM.

Consider `COc1cccc(-c2cc(C(=O)Nc3cc4ccc5c(c4oc3=O)NC(=O)C(CN3CCCC3)O5)ccc2OC)c1` (stereo unspecified), for which the concentration for half-maximal inhibition (IC50) in [1] came out at 22.9 µM; in series [2], 15 µM.

As for `COc1cccc(-c2cc(C(=O)Nc3cc4ccc5c(c4oc3=O)NC(=O)C(Cc3ccccc3)O5)ccc2OC)c1` (stereo unspecified), the IC50 in series [1] is 22.1 µM; in series [2] it was 21.5 µM.

As to `COc1cccc(-c2cc(C(=O)Nc3cc4ccc5c(c4oc3=O)NC(=O)C(CCN3CCCC3)O5)ccc2OC)c1` (stereo unspecified), the values for the IC50 in [1] and in series [2] were 5.2 µM and 3.49 µM, respectively.

For `COc1cccc(-c2cc(C(=O)Nc3cc4ccc5c(c4oc3=O)NC(=O)C(CCNC34C[C@H]6C[C@@H](C3)C[C@@H](C4)C6)O5)ccc2OC)c1` (stereo partly specified), the IC50 in series [1] was determined as 1.09 µM; in series [2] it was 0.88 µM.

As to `COc1cccc(-c2cc(C(=O)Nc3cc4ccc5c(c4oc3=O)NC(=O)C(Cc3ccc(C)cc3)O5)ccc2OC)c1` (stereo unspecified), the IC50 in series [1] and in series [2] was above 50 µM in each case.

Consider `COc1cccc(-c2cc(C(=O)Nc3cc4ccc5c(c4oc3=O)NC(=O)C(CCN3CCCCC3)O5)ccc2OC)c1` (stereo unspecified), for which the IC50 came out at 1.04 µM in [1] and 1.03 µM in series [2].

Consider `COc1cccc(-c2cc(C(=O)Nc3cc4ccc5c(c4oc3=O)NC(=O)C(CCNC3CCCCC3)O5)ccc2OC)c1` (stereo unspecified), for which the IC50 amounted to 1.16 µM in series [1] and 0.78 µM in [2].

Consider `COc1ccc(CC2Oc3ccc4cc(NC(=O)c5ccc(OC)c(-c6cccc(OC)c6)c5)c(=O)oc4c3NC2=O)cc1` (stereo unspecified), for which the IC50 amounted to 6.12 µM in series [1] and 8.37 µM in series [2].

As to `COc1cccc(-c2cc(C(=O)Nc3cc4ccc5c(c4oc3=O)NC(=O)C(CCCN[C@]34CC6CC(C[C@@H](C6)C3)C4)O5)ccc2OC)c1` (stereo partly specified), the inhibition entry in series [3], in series [4], in [5], in series [6], in series [7] and in series [8] was “Active” each time. Further, the IC50 worked out at 0.72 µM in series [1] and 0.62 µM in series [2].

In the case of `COc1cccc(-c2cc(C(=O)Nc3cc4ccc5c(c4oc3=O)NC(=O)C(Cc3ccc(Cl)cc3)O5)ccc2OC)c1` (stereo unspecified), the IC50 in [1] and in series [2] was above 50 µM each time.

As for `COc1cccc(-c2cc(C(=O)Nc3cc4ccc(O[C@H]5OC(C)(C)[C@@H](OC)[C@H](O)[C@@H]5O)c(OC)c4oc3=O)ccc2OC)c1`, the concentration for half-maximal inhibition (IC50) was determined as 9 µM in series [1] and 13.9 µM in series [2].

As for `COc1cccc(-c2cc(C(=O)Nc3cc4ccc5c(c4oc3=O)NC(=O)C(CN3CCNCC3)O5)ccc2OC)c1` (stereo unspecified), the IC50 in series [1] amounted to 5.27 µM; in series [2], 5.78 µM.

With `COc1cccc(-c2cc(C(=O)Nc3cc4ccc5c(c4oc3=O)NC(=O)C(C(=O)N3CCCC3)O5)ccc2OC)c1` (stereo unspecified), the IC50 in series [1] and in series [2] was above 50 µM throughout.

Take `COc1cccc(-c2cc(C(=O)Nc3cc4ccc5c(c4oc3=O)NC(=O)C(c3ccccc3)O5)ccc2OC)c1` (stereo unspecified): the values for the IC50 in [1] and in series [2] were above 50 µM and 48.2 µM, respectively.

For the compound `COc1cccc(-c2cc(C(=O)Nc3cc4ccc(OCCN(C)C)c(OC)c4oc3=O)ccc2OC)c1`, in series [2], 2 µM corresponded to half-maximal inhibition (IC50).

On to `COc1cccc(-c2cc(C(=O)Nc3cc4ccc5c(c4oc3=O)NC(=O)C(CCCN3CCCC3)O5)ccc2OC)c1` (stereo unspecified), for which the figures for the IC50 in series [1] and in series [2] were 1.49 µM and 1.02 µM, respectively.

The values are drawn from ChEMBL document CHEMBL3421593, “Design, synthesis, and biological evaluation of ring-constrained novobiocin analogues as hsp90 C-terminal inhibitors” (ACS Med Chem Lett, 2015).
